Data: paper PMC10580023 (RSC Advances, 2023)

Key:
Assay type in all cases: cell-based
RAW 264.7 cells [1] = assay: Intracellular ROS by DCFH-DA probe in LPS-stimulated macrophages; conditions: Mus musculus, RAW264.7, read-out: ROS inhibition rate
In short: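 RAW 264.7 macrophages (DMEM/10% FBS, 37 °C, 5% CO₂) pre-treated with test compound for 24 h, then stimulated with LPS 1 μg mL⁻¹ for 4 h. Cells harvested, loaded with DCFH-DA for 30 min at 37 °C in the dark, and washed three times with PBS. DCF fluorescence read on a multimode imaging reader and […]. Mean ± SD of three independent experiments.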

RAW 264.7 cells [2] = assay: CCK-8 cell viability
In short: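 Mouse RAW 264.7 macrophages (passage ≤30) grown in DMEM with 10% FBS and 1% antibiotic-antimycotic at 37 °C under 5% CO₂. Seeded at 10⁵ per well and left overnight. Exposed to test compound at 0–200 μM for 24 h. Viability read with a CCK-8 kit as % cell viability; IC50 calculated by curve fitting. Mean ± SD of three independent experiments.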

RAW 264.7 cells [3] = assay: IL-6 secretion by ELISA in LPS-stimulated macrophages; conditions: pre-treatment 24 h, then LPS 1 μg mL^−1 for 4 h; ELISA of supernatant
In short: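 RAW 264.7 macrophages (within passage 30) grown in DMEM with 10% FBS and 1% antibiotic-antimycotic at 37 °C, 5% CO2. Test compound at 25, 50 and 100 μM (legend: 0, 25, 50 μM) for 24 h, then LPS 1 μg mL⁻¹ for 4 h. Supernatant IL-6 measured by commercial ELISA kit. Three independent experiments, mean ± SD, compared with the LPS group.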

RAW 264.7 cells [4] = assay: TNF-α secretion by ELISA in LPS-stimulated macrophages; conditions: pre-treatment 24 h, then LPS 1 μg mL^−1 for 4 h; ELISA of supernatant

Row | Compound | inhibition at 50 µM (RAW 264.7 cells [1]) [%] | Cytotoxicity (in words) (RAW 264.7 cells [2]) | Prevention of LPS-induced IL-6 secretion (RAW 264.7 cells [3]) | inhibition at 25 µM (RAW 264.7 cells [1]) [%] | Prevention of LPS-induced TNF-α secretion (RAW 264.7 cells [4])
1 | C=C(C[C@@H]1CCOc2ccccc21)c1ccccc1C [3am] | 29 |  |  |  | 
2 | C=C(C[C@@H]1CCSc2ccccc21)c1ccccc1C [3bd] | 52 |  |  |  | 
3 | C=C(C[C@@H]1CCOc2ccccc21)c1ccc(C)cc1 [3aj] |  | little cytotoxicity | able to prevent LPS-induced IL-6 secretion |  | 
4 | C=C(C[C@@H]1CCOc2ccccc21)c1ccc(Cl)cc1 [3al] |  |  | able to prevent LPS-induced IL-6 secretion |  | 
5 | Cc1c(C)c2c(c(C)c1O)CCC(C)(C(=O)O)O2 (centres unmarked) [Trolox, reference compound] | 20 |  |  | -3 | 
6 | C=C(C[C@@H]1CCOc2ccc(C)cc21)c1ccccc1 [3ac] | 23 |  |  | -24 | no effect
7 | C=C(C[C@@H]1CCSc2ccc(C)cc21)c1ccccc1 [3ax] | 49 |  |  | 32 | no effect
8 | C=C(C[C@@H]1CCSc2ccc(OC)cc21)c1ccccc1 [3aw] |  |  | able to prevent LPS-induced IL-6 secretion |  | 
